Measurements reported in PubChem BioAssay AID624363 (Broad Institute, 2012).
Several values for one entry are separate records, joined by “and”; a condition that tells them apart may be missing. Identical values can stand only once.

What follows are molecules tested on SK-MEL-5 TRPM1 promoter luciferase reporter, 24 h (assay: inhibitors of MITF-driven TRPM1 reporter, dose response, cell-based, SK-MEL-5, luciferase, dry powder, set 5 (AID 624363)).
Outline: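 Material: SK-MEL-5 TRPM1 promoter luciferase reporter cells / Quantity: 2000 reporter cells per well / Incubation: compound exposure 24 h at 37 °C, one day after plating / Benchmarks: parthenolide at 27 µM as positive control / Buffer or medium: phenol red-free DMEM, 10% FBS / Detection: SteadyGlo luciferase luminescence after 5 min at room temperature / Compound: pin-transferred compounds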
Molecule NC1=CC(=O)c2ccccc2C1=O has an AC50 of 1.06 µM. With CN1CCN(C2=C(NS(=O)(=O)c3cccs3)C(=O)c3ccccc3C2=O)CC1 the AC50 was 3.51 µM. With O=C1C(Nc2ccccc2)=C(N2CCCCC2)C(=O)c2ccccc21 the AC50 was 6.28 µM. With NC1=C(NS(=O)(=O)c2ccccc2)C(=O)c2ccccc2C1=O the AC50 was 4.31 µM. Work on COc1ccc(C2=C(NC(=O)c3cccc(OC)c3)C(=O)c3ccccc3C2=O)cc1 yielded an AC50 of 6.98 µM. O=C(NC1=C(c2ccccc2)C(=O)c2ccccc2C1=O)c1ccccc1 showed an AC50 of 6.93 µM. O=C1C(Nc2ccccc2)=C(c2ccccc2)C(=O)c2ccccc21 was tested, and the AC50 was 4.49 µM. O=C(CNc1cccc2ccccc12)N/N=C/c1ccc([N+](=O)[O-])o1 was tested, and the AC50 was 3.64 µM. Work on CC(=O)N(C)C1=C(N2CCCCC2)C(=O)c2ccccc2C1=O yielded an AC50 of 0.796 µM. Molecule O=C1C(NS(=O)(=O)c2ccccc2)=C(c2ccccc2)C(=O)c2ccccc21 has an AC50 of 20.5 µM. Molecule CC1CCN(CC(CS(=O)(=O)c2ccc([N+](=O)[O-])cc2)N2CCC(C)CC2)CC1 (stereo unspecified) has an AC50 of 2.71 µM. For O=C(NC1=C(c2ccc(OC(F)(F)F)cc2)C(=O)c2ccccc2C1=O)c1ccc(Br)cc1, the AC50 was 25 µM. CCN1CCN(C2=C(NC(=O)c3ccc(Br)cc3)C(=O)c3ccccc3C2=O)CC1 was tested, and the AC50 was 0.845 µM. In the case of Cc1nc2ccccc2n1/N=C/c1ccc([N+](=O)[O-])s1, the AC50 is reported as 4.34 µM. CN1CCN(C2=C(NC(=O)c3ccc(Br)cc3)C(=O)c3ccccc3C2=O)CC1 was tested, and the AC50 was 1.14 µM. CC(=O)NC1=C(c2ccccc2)C(=O)c2ccccc2C1=O gave an AC50 of 6.67 µM. C=CCNC1=C(N2CCOCC2)C(=O)c2ccccc2C1=O showed an AC50 of 2.54 µM. Molecule NC1=C(NS(=O)(=O)c2ccc(Br)cc2)C(=O)c2ccccc2C1=O has an AC50 of 8.9 µM. For COc1ccc(C2=C(NC(=O)c3cccc(Cl)c3)C(=O)c3ccccc3C2=O)cc1, the AC50 was 11 µM. For O=C1C(NS(=O)(=O)c2ccc(Br)s2)=C(N2CCOCC2)C(=O)c2ccccc21, the AC50 was 15 µM. C[C@@H](NC1=C(Nc2ccccc2)C(=O)c2ccccc2C1=O)c1ccccc1 showed an AC50 of 13.4 µM. COC1=C(NS(=O)(=O)c2cccs2)C(=O)c2ccccc2C1=O showed an AC50 of 17.5 µM. Molecule CC(=O)NC1=C(c2cccc(Cl)c2)C(=O)c2ccccc2C1=O has an AC50 of 3.67 µM. Work on C=CCNC1=C(N2CCN(CC)CC2)C(=O)c2ccccc2C1=O yielded an AC50 of 4.47 µM. C=CCNC1=C(NCCCN(CC)CC)C(=O)c2ccccc2C1=O gave an AC50 of 4.6 µM. For C=CCNC1=C(N2CCCCC2)C(=O)c2ccccc2C1=O, the AC50 was 0.983 µM. In the case of O=C(NC1=C(c2ccccc2)C(=O)c2ccccc2C1=O)c1ccco1, the AC50 is reported as 9.7 µM. In the case of O=C1C(Nc2ccccc2)=C(N2CCSCC2)C(=O)c2ccccc21, the AC50 is reported as 9.7 µM. With O=C1C(NS(=O)(=O)c2cccs2)=C(c2ccccc2)C(=O)c2ccccc21 the AC50 was 10.5 µM. Work on O=C1C(NS(=O)(=O)c2ccc(Br)cc2)=C(N2CCCCC2)C(=O)c2ccccc21 yielded an AC50 of 27.7 µM. CCN1CCN(C2=C(NS(=O)(=O)c3cccs3)C(=O)c3ccccc3C2=O)CC1 gave an AC50 of 2.96 µM. In the case of O=C(NC1=C(c2ccccc2)C(=O)c2ccccc2C1=O)c1ccc(Br)cc1, the AC50 is reported as 24.4 µM. COc1ccc(C2=C(NC(=O)c3ccc(Cl)cc3)C(=O)c3ccccc3C2=O)cc1 showed an AC50 of 15.3 µM. In the case of Cc1ccc(C(=O)NC2=C(c3ccc(OC(F)(F)F)cc3)C(=O)c3ccccc3C2=O)o1, the AC50 is reported as 13.4 µM. Work on NC1=C(c2ccc(OC(F)(F)F)cc2)C(=O)c2ccccc2C1=O yielded an AC50 of 20.4 µM. O=C(NC1=C(Cl)C(=O)c2ccccc2C1=O)c1ccccc1 was tested, and the AC50 was 0.806 µM. C=CCNC1=C(N2CCN(C)CC2)C(=O)c2ccccc2C1=O gave an AC50 of 3.89 µM. With C=CCNC1=C(NCCN(CC)CC)C(=O)c2ccccc2C1=O the AC50 was 4.88 µM. Work on CC(=O)NC1=C(c2ccc3c(c2)oc2ccccc23)C(=O)c2ccccc2C1=O yielded an AC50 of 2.15 µM. With CN1CCN(C2=C(NC(=O)c3ccccc3)C(=O)c3ccccc3C2=O)CC1 the AC50 was 1.04 µM. Molecule CC(=O)NC1=C(c2ccc(Cl)cc2)C(=O)c2ccccc2C1=O has an AC50 of 3.45 µM. For O=C1C(NS(=O)(=O)c2ccc(Br)s2)=C(N2CCSCC2)C(=O)c2ccccc21, the AC50 was 22.7 µM. CCN(CC)CCCNC1=C(Nc2ccccc2)C(=O)c2ccccc2C1=O was tested, and the AC50 was 2.17 µM. For O=C(NC1=C(N2CCOCC2)C(=O)c2ccccc2C1=O)c1ccccc1, the AC50 was 8.05 µM. O=C1C=C(Nc2ccccc2)C(=O)c2ccccc21 was tested, and the AC50 was 4.02 µM and 5.21 µM. In the case of O=C1C(Nc2ccccc2)=C(N2CCN(c3ccccc3)CC2)C(=O)c2ccccc21, the AC50 is reported as 12.1 µM. CN1CCN(C2=C(NS(=O)(=O)c3ccccc3)C(=O)c3ccccc3C2=O)CC1 showed an AC50 of 1.09 µM. Work on CCN(CC)CCNC1=C(Nc2ccccc2)C(=O)c2ccccc2C1=O yielded an AC50 of 4.88 µM. C=CCNC1=C(NCCCN2CCOCC2)C(=O)c2ccccc2C1=O showed an AC50 of 13.9 µM. In the case of NC1=C(NS(=O)(=O)c2cccs2)C(=O)c2ccccc2C1=O, the AC50 is reported as 4.17 µM. COc1ccc(C(=O)NC2=C(c3ccc(OC)cc3)C(=O)c3ccccc3C2=O)cc1 showed an AC50 of 7.11 µM. For COc1ccc(C2=C(NC(=O)c3ccccc3OC)C(=O)c3ccccc3C2=O)cc1, the AC50 was 23.7 µM. NC1=C(c2ccccc2)C(=O)c2ccccc2C1=O was tested, and the AC50 was 4.34 µM. Work on CCN1c2ccccc2NC2N=C(OC)C(c3ccccc3)C21 (stereo unspecified) yielded an AC50 of 3.74 µM. Molecule O=C1C(Nc2ccccc2)=C(NS(=O)(=O)c2ccccc2[N+](=O)[O-])C(=O)c2ccccc21 has an AC50 of 16.9 µM. In the case of C=CCNC1=C(N2CCSCC2)C(=O)c2ccccc2C1=O, the AC50 is reported as 3.93 µM. CCN1CCN(C2=C(NS(=O)(=O)c3ccc(Br)s3)C(=O)c3ccccc3C2=O)CC1 showed an AC50 of 3.89 µM. With O=C(NC1=C(c2ccc(OC(F)(F)F)cc2)C(=O)c2ccccc2C1=O)c1ccccc1F the AC50 was 19.9 µM. Molecule CN1CCN(C2=C(Nc3ccccc3)C(=O)c3ccccc3C2=O)CC1 has an AC50 of 7.78 µM. In the case of CCN1CCN(C2=C(N(C)C(C)=O)C(=O)c3ccccc3C2=O)CC1, the AC50 is reported as 0.318 µM. For COC1=C(Nc2ccccc2)C(=O)c2ccccc2C1=O, the AC50 was 2.69 µM. With O=C(NC1=C(N2CCCCC2)C(=O)c2ccccc2C1=O)c1ccccc1 the AC50 was 23.3 µM. O=C1C(NS(=O)(=O)c2ccccc2)=C(N2CCOCC2)C(=O)c2ccccc21 showed an AC50 of 19.3 µM. For COc1ccc(C(=O)NC2=C(c3ccccc3)C(=O)c3ccccc3C2=O)cc1, the AC50 was 14.4 µM. NC1=C(NS(=O)(=O)c2ccc(Br)s2)C(=O)c2ccccc2C1=O gave an AC50 of 17.5 µM. CC(=O)N(C)C1=C(N2CCOCC2)C(=O)c2ccccc2C1=O was tested, and the AC50 was 2.45 µM. C=CCNC1=C(NS(=O)(=O)c2cccs2)C(=O)c2ccccc2C1=O showed an AC50 of 14.2 µM. NC1=C(NC(=O)c2ccccc2)C(=O)c2ccccc2C1=O showed an AC50 of 4.08 µM. COc1cccc(-c2cc(C(=O)NC3=C(Cl)C(=O)c4ccccc4C3=O)ccc2OC)c1 showed an AC50 of 3.34 µM. Work on O=C(NC1=C(N2CCSCC2)C(=O)c2ccccc2C1=O)c1ccccc1 yielded an AC50 of 4.96 µM. In the case of CC(=O)N(C)C1=C(N2CCN(C)CC2)C(=O)c2ccccc2C1=O, the AC50 is reported as 0.404 µM. CCN1CCN(C2=C(Nc3ccccc3)C(=O)c3ccccc3C2=O)CC1 was tested, and the AC50 was 0.809 µM. C=C1C(=O)OC2C1CC/C(C)=C\CCC1(C)OC21 (stereo unspecified) was tested, and the AC50 was 3.51 µM. Work on COc1cccc(C2=C(NC(=O)c3ccccc3)C(=O)c3ccccc3C2=O)c1 yielded an AC50 of 16.6 µM. COc1ccc(C2=C(NC(=O)c3ccccc3Cl)C(=O)c3ccccc3C2=O)cc1 gave an AC50 of 5.18 µM. Molecule C=CCNC1=C(N(C)C(C)=O)C(=O)c2ccccc2C1=O has an AC50 of 0.0923 µM. In the case of C=CCNC1=C(Cl)C(=O)c2ccccc2C1=O, the AC50 is reported as 0.799 µM and 1.88 µM. Work on CN1CCN(C2=C(NS(=O)(=O)c3ccc(Br)cc3)C(=O)c3ccccc3C2=O)CC1 yielded an AC50 of 7.58 µM. COc1ccc(C2=C(NC(C)=O)C(=O)c3ccccc3C2=O)cc1 was tested, and the AC50 was 4.84 µM. With COc1ccc(S(=O)(=O)N(C(C)=O)c2ccc(OC(C)=O)c3ccccc23)cc1[N+](=O)[O-] the AC50 was 6.42 µM. Cc1ccc(C(=O)NC2=C(c3ccccc3)C(=O)c3ccccc3C2=O)o1 was tested, and the AC50 was 3.23 µM. With O=C(NC1=C(N2CCSCC2)C(=O)c2ccccc2C1=O)c1ccc(Br)cc1 the AC50 was 10.1 µM. Molecule O=C1C(NS(=O)(=O)c2cccs2)=C(N2CCCCC2)C(=O)c2ccccc21 has an AC50 of 22.1 µM. O=C1C=C(NS(=O)(=O)c2ccccc2)C(=O)c2ccccc21 was tested, and the AC50 was 7.45 µM. Work on CN1CCN(C2=C(NS(=O)(=O)c3ccc(Br)s3)C(=O)c3ccccc3C2=O)CC1 yielded an AC50 of 1.98 µM. CC(=O)NC1=C(c2ccc(Oc3ccccc3)cc2)C(=O)c2ccccc2C1=O showed an AC50 of 19.8 µM. Molecule O=C1C(NS(=O)(=O)c2ccccc2)=C(N2CCCCC2)C(=O)c2ccccc21 has an AC50 of 22.2 µM. Work on CCN1CCN(C2=C(NS(=O)(=O)c3ccc(Br)cc3)C(=O)c3ccccc3C2=O)CC1 yielded an AC50 of 8.69 µM. Work on CCN1CCN(C2=C(NC(=O)c3ccccc3)C(=O)c3ccccc3C2=O)CC1 yielded an AC50 of 0.783 µM. For CCN(CC)CCCNC1=C(N(C)C(C)=O)C(=O)c2ccccc2C1=O, the AC50 was 0.305 µM. O=C(NC1=C(c2ccc(OC(F)(F)F)cc2)C(=O)c2ccccc2C1=O)c1ccccc1 gave an AC50 of 18.9 µM. Molecule O=C1C=C(NS(=O)(=O)c2cccs2)C(=O)c2ccccc21 has an AC50 of 1.71 µM. In the case of CCN(CC)CCCCNC1=C(Nc2ccccc2)C(=O)c2ccccc2C1=O, the AC50 is reported as 4.14 µM. O=C1C(NS(=O)(=O)c2ccc(Br)s2)=C(N2CCCCC2)C(=O)c2ccccc21 gave an AC50 of 23.3 µM. With O=C1C(NS(=O)(=O)c2cccs2)=C(N2CCOCC2)C(=O)c2ccccc21 the AC50 was 12.4 µM. COC1=C(NS(=O)(=O)c2ccccc2)C(=O)c2ccccc2C1=O showed an AC50 of 4.93 µM. O=C(NC1=C(c2ccc(OC(F)(F)F)cc2)C(=O)c2ccccc2C1=O)c1ccco1 was tested, and the AC50 was 20.9 µM. For O=C(NC1=C(N2CCOCC2)C(=O)c2ccccc2C1=O)c1ccc(Br)cc1, the AC50 was 12.5 µM. Work on CNC1=CC(=O)c2ccccc2C1=O yielded an AC50 of 9.17 µM. Work on O=C1C(NS(=O)(=O)c2ccc(Br)cc2)=C(N2CCOCC2)C(=O)c2ccccc21 yielded an AC50 of 14.4 µM. In the case of O=C1C=C(NS(=O)(=O)c2ccc(Br)cc2)C(=O)c2ccccc21, the AC50 is reported as 9.16 µM. In the case of C=CCNC1=C(NC(=O)c2ccccc2)C(=O)c2ccccc2C1=O, the AC50 is reported as 26.5 µM. In the case of COc1ccc(C(=O)NC2=C(c3ccc(OC(F)(F)F)cc3)C(=O)c3ccccc3C2=O)cc1, the AC50 is reported as 36.2 µM. With COC1=C(NS(=O)(=O)c2ccc(Br)cc2)C(=O)c2ccccc2C1=O the AC50 was 7.22 µM. C=CCNC1=C(NS(=O)(=O)c2ccc(Br)cc2)C(=O)c2ccccc2C1=O gave an AC50 of 11.9 µM. Molecule O=C1C(NCCCN2CCOCC2)=C(Nc2ccccc2)C(=O)c2ccccc21 has an AC50 of 3.7 µM.
